# Assay results gathered from unrelated publications.
# Each line is one published result; the experiments were not run side by side.
# Observed: metabolic stability
# Species: mouse
# Matrix: liver microsomes
Structure (SMILES),concentration,pH,microsomal CLint
CC(C)n1ncc2c(C(=O)NC(C)(C)CN)cc(C3CC3)nc21,,,19.1 µL/min/mg
CC1(C)NC(=O)N(c2ccc(F)c(Br)c2)C1=O,,,8 µL/min/mg
CCCCCCCCCCCCCCCC(=O)NCCOC(=O)C[C@@H](CN)CC(C)C,1 µM,pH 7.4,14.6 µL/min/mg
CCN(CC)CCOc1ccc2c(=O)c3c([nH]c2c1)CCCC3,1 µM,pH 7.4,17.7 µL/min/mg
CC1(C)NC(=O)N(c2cccc(C(F)(F)F)n2)C1=O,,,< 7 µL/min/mg
CCCN(CCC)CCCOc1ccc2c(=O)c3c([nH]c2c1)CCCC3,1 µM,pH 7.4,34.1 µL/min/mg
O=C(O)Cc1ccccc1Nc1c(Cl)cccc1Cl,,,31.2 µL/min/mg
CCN(CC)CCNC(=O)c1c(C)[nH]c(/C=C2\C(=O)Nc3ccc(F)cc32)c1C,,,41 µL/min/mg
Cc1[nH]c(C)c(S(=O)(=O)Nc2ccc(C(F)(F)F)c(Cl)c2)c1C(=O)N1CCC(F)(F)C1,,,59 µL/min/mg
O=c1c2ccc(Oc3ccc(OC(F)(F)F)cc3)cc2[nH]c2cc(Cl)c(F)cc12,1 µM,pH 7.4,1.84 µL/min/mg
CONC(=O)c1cccc2c1cc(C)n2-c1nc2c(c(NCc3ccccc3)n1)CCCN2,1 µM,pH 7.4,619 µL/min/mg
Cc1[nH]c(C)c(S(=O)(=O)Nc2ccc(C(F)(F)F)c(Cl)c2)c1C(=O)N(C)C,,,179 µL/min/mg
CCCN(CCC)CCNc1ccc2c(=O)c3c([nH]c2c1)CCCC3,1 µM,pH 7.4,81.9 µL/min/mg
CC1(C(F)F)NC(=O)N(c2ccc(F)c(C(F)(F)F)c2)C1=O (stereo not shown),,,< 7 µL/min/mg
O=c1c2ccc(OCc3cccc(OC(F)(F)F)c3)cc2[nH]c2cc(F)cc(Cl)c12,1 µM,pH 7.4,7.26 µL/min/mg
CC(C)n1ncc2c(C(=O)NCC3(C)CNC3)cc(C3CC3)nc21,,,< 9.6 µL/min/mg
CC1(C)NC(=O)N(c2ccc(F)c(CC(F)(F)F)c2)C1=O,,,< 7 µL/min/mg
CC(C)n1ncc2c(C(=O)NCC(C)(C)N(C)C)cc(C3CC3)nc21,,,30.4 µL/min/mg
CC1(C(F)(F)F)NC(=O)N(c2ccc(F)c(C(F)(F)F)c2)C1=O (stereo not shown),,,< 7 µL/min/mg
